Compound activity from PubChem.
Only some compounds are listed: those with a hit (about 4.9% of all), similar ones and a draw of the others.
STAT3 inh-1: IL-6 driven STAT3 reporter inhibitors, primary screen, U3A cells, luciferase, luminescence, MLSCN library; IL-6 STAT3-luciferase reporter; host cell line lacks STAT1; actives 0.89% (n = 190,000); inhibition, % at 5.5 µM;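 active = inhibition above the mean inhibition across all screened compounds plus 3 SD, cut at about 44% in these data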;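 note: 0% = DMSO only wells and 100% = 100 µM nifuroxazide control wells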
NF-kB expr up: activators of NF-kB expression in neurons, primary screen, cell-based, HTS. human neuronal cells, NF-kB reporter expression; active compounds read high. fold change at 12.5 µM. actives 1.6% (n = 190,000). AID 1239, 2008; in the data active = fold change above about 3.3
STAT1 activator: STAT1 signaling activators, primary screen, cell-based, HTS, luciferase reporter; NIH 3T3 STAT1-luciferase reporter, IFN-gamma, luminescence; 100% = IFN-gamma alone, no compound; activation (% of control), % at 5.5 µM; actives 2.6% (n = 200,000);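 active = activation above the screen-wide mean activation plus 3 SD, cut at about 130% in these data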;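 note: raw ratio to IFN-gamma control signal so 100% means no change and 0% no light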
APP 5'UTR act: activators of APP 5'UTR luciferase reporter, primary screen, SH-SY5Y cells | SH-SY5Y APP 5'UTR luciferase reporter, luminescence; zero percent = DMSO vehicle wells | activation, % at 2 µM | actives 1% (n = 190,000);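 active = activation above a set limit, based on mean plus 3 SD of controls, cut at about 140% in these data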
STAT1 blocker: STAT1 signaling inhibitors, primary screen, cell-based, HTS, luciferase reporter. actives 0.35% (n = 200,000). NIH 3T3 STAT1-luciferase reporter, IFN-gamma, luminescence. AID 920, 2007. inhibition, % at 5.5 µM;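 active = inhibition above a set limit, the mean inhibition across all tested compounds plus 3 SD, cut at about 34% in these data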;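 note: 0% = IFN-gamma with DMSO and 100% = IFN-gamma with 300 µM nifuroxazide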
STAT3 act: IL-6 driven STAT3 reporter potentiators, primary screen, U3A cells, luciferase, luminescence, MLSCN library. IL-6 STAT3-luciferase reporter; 100% = signal with IL-6 EC80 alone. activation (% of control), % at 5.6 µM. actives 0.91% (n = 190,000). AID 871, 2007;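 active = activation above the screen-wide mean of compound activation plus 3 SD, cut at about 130% in these data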;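 note: 0% = background luminescence of wells with medium and substrate only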
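Test system: Human STAT1-deficient U3A cells with stable STAT3-luciferase reporter | Also added: Interleukin-6, 33 ng/mL | Timing: Compound pre-incubation 1 h before IL-6, then 6 h stimulation at 37 °C | Technique: Luciferase reporter luminescence | Read-out: Percent of IL-6-only median luminescence | Benchmarks: IL-6-only wells as 100% reference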
STAT3 inh-2: STAT3 reporter inhibitors, retest of hits, confirmation, U3A cells, luciferase, luminescence. actives 45% (n = 1,200). shares compounds with STAT3 inh-1. inhibition, % at 5.7 µM. IL-6 STAT3 luciferase reporter; cell line lacks STAT1;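 active = inhibition above the hit cutoff computed for the primary STAT3 screen, cut at about 44% in these data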;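 note: 0% = IL-6 plus DMSO and 100% = IL-6 plus nifuroxazide control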
NFkB inh 2: NF-kB reporter inhibitors in human cells, confirmation, counter-screen for STAT3 inhibitor project, cell-based, HEK293T, luciferase, TNF-alpha stimulus; shares compounds with STAT3 inh-1; TNF-alpha induced; inhibition, % at 5.7 µM; actives 36% (n = 1,200); AID 1308, 2008;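 active = inhibition above the mean of solvent-only control wells plus 3 SD, cutoff set per campaign, cut at about 13% in these data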;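 note: 0% = TNF-alpha with DMSO and 100% = TNF-alpha with MG high control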
STAT1 inh STAT3c: STAT1 reporter inhibitors, IFN-gamma induced, confirmation, counter-screen for STAT3 inhibitor project, cell-based, NIH 3T3, luciferase luminescence; inhibition, % at 5.7 µM; actives 27% (n = 1,200); shares compounds with STAT3 inh-1; NIH 3T3 STAT1-luciferase reporter;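 active = inhibition above the mean plus 3 SD of solvent-only control wells, limit set per screening run, cut at about 16% in these data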;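 note: 0% = DMSO with IFN-gamma and 100% = nifuroxazide control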
Active calls of the source: *; . = not tested or not shown.

SMILES	STAT3 inh-1	NF-kB expr up	STAT1 activator	APP 5'UTR act	STAT1 blocker	STAT3 act	STAT3 inh-2	NFkB inh 2	STAT1 inh STAT3c
Cc1ccc(/C=C/c2nnc(-c3cccs3)o2)cc1	64*	5.2*	91	2	10	52	24	-9	-40
O=C(Nc1ccccc1)Nc1nncs1	9	1.2	99	-1	1	96	.	.	.
O=C(COc1ccc2ccccc2c1)Nc1ccncc1	45*	1.1	95	-2	3	63	44*	-8	-3
CS(=O)(=O)N1CCc2cc(-c3csc(NC(=O)Cc4cccs4)n3)ccc21	82*	0.53	96	0	4	36	72*	19*	8
Cc1cc(C)n2ncc(C(=O)NCc3ccc(Cl)cc3)c2n1	4	0.89	104	4	-4	97	.	.	.
COc1cc(/C=N\n2cnnc2)ccc1OCC(=O)Nc1ccc(C)cc1	-32	0.79	104	20	-4	132	.	.	.
CCOC(=O)C1CCCCN1C(=O)CCc1c(C)nc2cc(-c3ccccc3)nn2c1C (stereo unspecified)	49*	0.48	98	-52	3	65	28	5	-14
Cc1ccc(C(=O)N/N=c2\sc3ccccc3n2C)cc1	23	1.2	98	18	3	82	.	.	.
O=C(NC1CC1)c1cc2c(s1)-c1ccccc1OC2	71*	1.9	120	75	-22	46	63*	-7	-42
O=C(C1CCN(S(=O)(=O)c2cccc3cccnc23)CC1)N1CCN(c2ccc(Cl)cc2)CC1	47*	0.65	77	-15	26	65	30	14*	24*
Cc1ccc(C(=O)Nc2ccc(Cl)cn2)cc1	56*	6.6*	123	172*	-25	57	13	-16	-107
CCOC(=O)c1sc(NC(=O)Nc2ccccc2F)nc1C	75*	1.2	116	162*	-18	38	61*	39*	-19
O=C(NCc1cccc(Cl)c1)c1cc(COc2ccc3ncccc3c2)on1	45*	0.9	73	-3	28	64	62*	15*	21*
COc1ccc(C2SCC(=O)N2CCc2ccc(OC)c(OC)c2)cc1 (stereo unspecified)	45*	0.79	73	-10	28	64	43*	15*	16*
COc1cc(CNc2ncn[nH]2)ccc1OCC(=O)NC(C)(C)C	17	0.88	92	10	7	91	.	.	.
COc1ccc(-n2c(C)nc3c(cnn3-c3ccc(Cl)cc3)c2=O)cc1	52*	1.1	88	17	13	60	42	9	8
CCOC(=O)c1sc(NC(=O)c2cc3ccccc3o2)nc1C	47*	2.6	142*	116	-48	64	2	-38	-65
O=C(CCc1ccc(S(=O)(=O)N2CCOCC2)cc1)Nc1nc(COc2ccccc2)cs1	46*	0.68	92	-15	9	64	28	4	9
CC(C)(C)n1ncc2c(=O)n(Cc3cccc(Cl)c3)cnc21	-8	1.1	111	10	-14	109	.	.	.
CC(C)Cc1nnc(NC(=O)CSc2nc(-c3ccccc3)cc(=O)[nH]2)s1	4	1.3	103	16	-5	101	.	.	.
COc1ccc(NC(=O)c2c(Nc3ccccc3)sc(C(=O)c3ccc(F)cc3)c2N)cc1	61*	1	78	-10	24	50	37	35*	43*
Cc1ccc(-n2nnnc2SCn2nnc3ccccc3c2=O)c(C)c1	53*	0.87	81	21	21	58	53*	5	15
O=C(NCCCN1CCOCC1)c1ccc(Br)cc1	53*	1.2	105	8	-6	56	5	-8	-13
Cc1ccc(NC(=O)N/C=C/c2ccco2)cc1C	11	1.3	103	13	-3	97	.	.	.
O=C(CSc1nnc(-c2cccnc2)s1)Nc1ccnc2ccccc12	72*	0.6	82	10	20	37	82*	22*	18*
SMILES	STAT3 inh-1	NF-kB expr up	STAT1 activator	APP 5'UTR act	STAT1 blocker	STAT3 act	STAT3 inh-2	NFkB inh 2	STAT1 inh STAT3c
CC(C)CC(=O)Nc1cc2nn(-c3ccccc3)nc2cc1Cl	5	2.1	118	.	-27	96	.	.	.
COc1ccc(Cl)cc1NC(=O)COC(=O)/C=C/c1c(C)nn(C2CCS(=O)(=O)C2)c1Cl (stereo unspecified)	46*	0.51	90	7	11	66	32	1	-5
O=C(COC(=O)CNC(=O)c1ccc(Br)o1)Nc1ccccc1OC(F)F	-2	0.96	105	-15	-6	104	.	.	.
Cc1ccc(NC(=O)Cn2c(=S)[nH]c3ccccc32)cc1	-2	1.1	105	17	-9	106	.	.	.
CCOc1ccc(-c2c[n+]3c(n2-c2ccccc2)CCCCC3)cc1	56*	0.54	74	22	28	51	73*	5	28*
CCOc1ccc(CC(=O)N2CCN=C2SC)cc1	-8	1.1	106	-8	-6	106	.	.	.
O=C(NCCc1ccccc1)c1ccc([N+](=O)[O-])cc1	44*	4.3*	103	152*	-3	67	10	-22	-67
Cc1ccnc(NC(NC(=O)C(C)C)(C(F)(F)F)C(F)(F)F)c1	5	1.3	90	3	11	99	.	.	.
